Laboratory results reported in ChEMBL document CHEMBL4706650, “Discovery of a Novel and Brain-Penetrant O-GlcNAcase Inhibitor via Virtual Screening, Structure-Based Analysis, and Rational Lead Optimization” (J Med Chem, 2021).
Active and inactive are the calls of the source. No cut-off for these calls is given here.

Columns and labels:
Protein O-GlcNAcase [1] = target: T1, Protein O-GlcNAcase (Homo sapiens, UniProt O60502); assay: Inhibition of full-length human OGA expressed in Expi293 (HEK293) cells using 4-methylumbelliferyl-N-acetyl-beta-D-glucosaminide dihydrate as fluorogenic substrate preincubated with enzyme followed by substrate addition and measured every 5 mins for 60 mins by fluorescence based analysis
T1 sequence (O60502 whole entry): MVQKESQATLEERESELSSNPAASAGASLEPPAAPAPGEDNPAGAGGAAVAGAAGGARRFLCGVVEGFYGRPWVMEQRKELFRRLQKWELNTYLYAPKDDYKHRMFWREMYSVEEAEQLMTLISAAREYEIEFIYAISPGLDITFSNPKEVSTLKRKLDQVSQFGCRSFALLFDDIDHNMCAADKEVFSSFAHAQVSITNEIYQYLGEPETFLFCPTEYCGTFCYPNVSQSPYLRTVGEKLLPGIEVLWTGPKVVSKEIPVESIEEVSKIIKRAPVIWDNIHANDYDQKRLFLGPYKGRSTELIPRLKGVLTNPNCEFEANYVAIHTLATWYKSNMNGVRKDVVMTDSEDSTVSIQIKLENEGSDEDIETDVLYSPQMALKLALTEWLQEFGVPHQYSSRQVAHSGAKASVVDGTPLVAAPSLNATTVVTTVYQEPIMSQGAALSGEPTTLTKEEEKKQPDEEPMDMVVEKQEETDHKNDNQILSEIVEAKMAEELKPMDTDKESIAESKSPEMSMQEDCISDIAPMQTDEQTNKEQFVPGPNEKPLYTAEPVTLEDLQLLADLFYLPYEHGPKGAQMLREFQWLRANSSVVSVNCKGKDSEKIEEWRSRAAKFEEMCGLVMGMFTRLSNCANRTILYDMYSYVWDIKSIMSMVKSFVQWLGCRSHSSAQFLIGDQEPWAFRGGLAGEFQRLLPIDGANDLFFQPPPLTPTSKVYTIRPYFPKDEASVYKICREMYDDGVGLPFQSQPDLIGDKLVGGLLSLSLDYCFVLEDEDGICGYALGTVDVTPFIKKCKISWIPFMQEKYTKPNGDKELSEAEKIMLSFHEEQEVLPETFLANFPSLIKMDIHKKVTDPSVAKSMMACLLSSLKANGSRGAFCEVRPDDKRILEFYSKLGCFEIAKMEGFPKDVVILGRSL
Summary of the method: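 Human OGA, FLAG-tagged full length from transfected Expi293 cells, purified by anti-FLAG agarose and gel filtration, 1 nM. Buffer 50 mM NaH2PO4, 100 mM NaCl, 0.01% BSA, 0.01% Tween 20, 1 mM DTT, pH 7.4; 2 mM substrate added to start after compound, RT. Ex 355/em 460 nm; 0% control enzyme+DMSO, 100% no enzyme; IC50 by variable-slope sigmoidal fit.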

[2] = target: T2, Protein O-GlcNAcase (Homo sapiens) (UniProt O60502); assay: Competitive inhibition of full-length human OGA expressed in Expi293 (HEK293) cells assessed as increase in Km of substrate using varying concentrations of 4-methylumbelliferyl-N-acetyl-beta-D-glucosaminide dihydrate as fluorogenic substrate at 0.48 to 60 nM measured for 60 mins by fluorescence based analysis; settings: dose 0.48-60 nM
T2 sequence (whole entry): T1 sequence (O60502 whole entry)
Summary of the method: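 Full-length human OGA (FLAG-purified, gel filtration) at 1 nM final, in 50 mM NaH2PO4, 100 mM NaCl, 0.01% BSA, 0.01% Tween 20, 1 mM DTT, pH 7.4. Substrate serially diluted 2-fold from 2 mM at several inhibitor levels. Fluorescence read over 60 min (ex 355/em 460 nm); Vmax and Km from Michaelis–Menten nonlinear fit.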

[3] = target: T2, Protein O-GlcNAcase (Homo sapiens); assay: Inhibition of full-length human OGA expressed in Expi293 (HEK293) cells using 4-methylumbelliferyl-N-acetyl-beta-D-glucosaminide dihydrate as fluorogenic substrate at 10 uM preincubated with enzyme followed by substrate addition and measured every 5 mins for 60 mins by fluorescence based analysis
Homo sapiens = organism: Homo sapiens; assay: Inhibition of human placental beta-hexosaminidase using 4-methylumbelliferyl-N-acetyl-beta-D-glucosaminide dihydrate as fluorogenic substrate at 10 uM preincubated with enzyme followed by substrate addition and measured every 5 mins for 60 mins by fluorescence based analysis; type: tissue-based; settings: Placenta
[4] = Drug level in C57BL/6J mouse brain at 30 mg/kg, po after 0.5 hrs by LC/MS-MS analysis; type: ADME, organism-based; settings: read-out: Drug uptake
Summary of the method: (§1)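 Suspension in 0.5% (w/v) methylcellulose dosed orally at 30 mg/kg to C57Bl/6J mice (n = 3). Blood and brain taken at 0.5 and 1 h; plasma by centrifugation, brain homogenized in saline. Acetonitrile deproteinization with internal standard, supernatant diluted in 0.2% formic acid/10 mM ammonium formate (pH 3), LC/MS/MS quantitation.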

[5] = target: T2, Protein O-GlcNAcase (Homo sapiens); assay: Inhibition of OGA in human SH-SY5Y cells assessed as increase in O-GIcNAcylated protein levels incubated for 48 hrs by in-cell Western assay relative to control; type: cell-based
Summary of the method: (§2)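 SH-SY5Y cells seeded ~1.8 × 10⁴/well on poly-D-lysine, compound for 48 h at 37 °C. Methanol fixation, 0.1% Triton X-100 permeabilization, blocking, then Alexa Fluor 700-labelled anti-O-GlcNAc RL2 (1:500, 60 min RT). Infrared imaging of integrated fluorescence, normalized to DMSO (100%) and medium (0%); EC50 as curve inflection point, Emax as maximal % increase.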

[6] = Unbound drug level in C57BL/6J mouse brain at 30 mg/kg, po by equilibrium dialysis method; type: ADME, organism-based
Summary of the method: (§3)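 Unbound fraction in mouse plasma and brain determined by equilibrium dialysis, with the fractions used to correct total plasma and brain levels after a 30 mg/kg oral dose in 0.5% methylcellulose.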

Protein O-GlcNAcase [7] = target: T1, Protein O-GlcNAcase; assay: Inhibition of OGA in human SH-SY5Y cells assessed as increase in O-GIcNAcylated protein levels incubated for 48 hrs by in-cell Western assay; type: cell-based; summary of the method: as §2
[8] = Drug level in C57BL/6J mouse plasma at 30 mg/kg, po after 0.5 hrs by LC/MS-MS analysis; type: ADME, organism-based; summary of the method: as §1
[9] = Drug level in C57BL/6J mouse plasma at 30 mg/kg, po after 1 hrs by LC/MS-MS analysis; type: ADME, organism-based; summary of the method: as §1
[10] = Unbound brain-to-plasma concentration ratio in C57BL/6J mouse at 30 mg/kg, po after 1 hrs by equilibrium dialysis; type: ADME, organism-based; settings: read-out: K(p,uu,brain)
Summary of the method: (§4)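 Oral dose of 30 mg/kg in 0.5% methylcellulose to C57Bl/6J mice (n = 3); plasma and brain levels at 0.5 and 1 h by LC/MS/MS. Unbound fractions in plasma and brain by equilibrium dialysis; Kp,uu = (fu,brain × Cbrain)/(fu,plasma × Cplasma).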

[11] = Unbound brain-to-plasma concentration ratio in C57BL/6J mouse at 30 mg/kg, po after 0.5 hrs by equilibrium dialysis; type: ADME, organism-based; settings: read-out: K(p,uu,brain); summary of the method: as §4
[12] = Drug level in C57BL/6J mouse brain at 30 mg/kg, po after 1 hrs by LC/MS-MS analysis; type: ADME, organism-based; settings: read-out: Drug uptake; summary of the method: as §1
[13] = Inhibition of human placental beta-hexosaminidase using 4-methylumbelliferyl-N-acetyl-beta-D-glucosaminide dihydrate as fluorogenic substrate preincubated with enzyme followed by substrate addition and measured every 5 mins for 60 mins by fluorescence based analysis; type: tissue-based, Placenta
Summary of the method: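 Placental β-hexosaminidase at 10 μunits/mL in 50 mM NaH2PO4, 100 mM NaCl, 0.01% BSA, 0.01% Tween 20, 1 mM DTT, pH 7.4. Compound added before 2 mM substrate, room temperature. Fluorescence ex 355/em 460 nm; inhibition versus enzyme+DMSO (0%) and no-enzyme (100%) wells; IC50 from variable-slope sigmoidal regression.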

[14] = Unbound drug level in C57BL/6J mouse plasma at 30 mg/kg, po by equilibrium dialysis method; type: ADME, organism-based; summary of the method: as §3

## COC1CCN(c2ccnc(NCCc3ccccc3)n2)CC1
Protein O-GlcNAcase [1]
  IC50: 0.97 µM

## CC1CCN(c2ccnc(NCCc3ccccc3)n2)CC1
[2]
  inhibition: Active
Protein O-GlcNAcase [1]
  IC50: 0.024 µM

## CC1CCN(c2ccnc(NCCc3cccnc3)n2)CC1
Protein O-GlcNAcase [1]
  IC50: 0.031 µM

## c1ccc(CCNc2nccc(N3CCOCC3)n2)cc1
Protein O-GlcNAcase [1]
  IC50: 4.7 µM

## OC1CCN(c2ccnc(NCCc3ccccc3)n2)CC1
Protein O-GlcNAcase [1]
  IC50: > 10 µM

## CC1CCN(c2ccnc(NCc3cccnc3)n2)CC1
Protein O-GlcNAcase [1]
  IC50: 0.018 µM

## CC1CCN(c2ccnc(NC(C)CN3CCN(C)CC3)n2)CC1 (centres undefined)
[3]
  inhibition: > 50%
Homo sapiens
  inhibition: inactive
Protein O-GlcNAcase [1]
  IC50: 0.041 µM

## CC1CCN(c2ccnc(NCCc3ccccn3)n2)CC1
Protein O-GlcNAcase [1]
  IC50: 0.36 µM

## CC1CCN(c2ccnc(NCc3cn(C)cn3)n2)CC1 [TP-040]
[4]
  concentration at 0.5 h: 2700 ng/g
[5]
  Emax: 143%
[6]
  fraction unbound: 0.14
Protein O-GlcNAcase [7]
  EC50: 0.45 µM
[8]
  concentration at 0.5 h: 2800 ng/mL
[9]
  concentration at 1 h: 1900 ng/mL
[10]
  Kp uu at 1 h: 0.36
[11]
  Kp uu at 0.5 h: 0.25
[12]
  concentration at 1 h: 2600 ng/g
[13]
  IC50: > 10 µM
Protein O-GlcNAcase [1]
  IC50: 0.046 µM
[14]
  fraction unbound: 0.53

## CN1CCN(c2ccnc(NCCc3ccccc3)n2)CC1 [TP-040n]
Protein O-GlcNAcase [1]
  IC50: > 10 µM
